Active and inactive are the calls of the source. The rule behind the calls is not given here.
What was measured:
Salmonella typhimurium [1] = assay: Inhibition of Trp-P-1-induced SOS response to alteration in DNA synthesis in Salmonella Typhimurium TA1535 carrying pSK1002 containing umuC'-lacZ fused gene; type: functional, Salmonella enterica subsp. enterica serovar Typhimurium; settings: Salmonella enterica, read-out: ID50 (the source's name)
Summary of the method: (§1)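 S. typhimurium TA1535/pSK1002 (umuC′-′lacZ fusion on the plasmid). The overnight culture was diluted 50-fold in fresh TGA medium and grown at 37 °C to A600 0.25-0.30. SOS induction was read as β-galactosidase activity in Miller units. The S9 mix used rat liver S9 (phenobarbital/5,6-benzoflavone-pretreated males) with G-6-P, NADH and NADPH cofactors.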

Salmonella typhimurium [2] = assay: Inhibition of activated MeIQ-induced SOS response to alteration in DNA synthesis in Salmonella Typhimurium TA1535 carrying pSK1002 containing umuC'-lacZ fused gene; type: functional, Salmonella enterica subsp. enterica serovar Typhimurium; settings: Salmonella enterica, read-out: ID50 (the source's name); summary of the method: as §1
Salmonella typhimurium [3] = assay: Antimutagenic activity in Salmonella Typhimurium TA1535 carrying pSK1002 containing umuC'-lacZ fused gene assessed as suppression of MeIQ-induced SOS response to alteration in DNA synthesis at 0.6 mM measured by beta-galactosidase activity by Umu test; type: functional, Salmonella enterica subsp. enterica serovar Typhimurium; summary of the method: as §1
Salmonella typhimurium [4] = assay: Antimutagenic activity in Salmonella Typhimurium TA1535 carrying pSK1002 containing umuC'-lacZ fused gene assessed as suppression of Trp-P-1-induced SOS response to alteration in DNA synthesis at 0.05 mM measured by beta-galactosidase activity by Umu test; type: functional, Salmonella enterica subsp. enterica serovar Typhimurium; summary of the method: as §1
Salmonella typhimurium [5] = assay: Antimutagenic activity in Salmonella Typhimurium TA1535 carrying pSK1002 containing umuC'-lacZ fused gene assessed as suppression of MeIQ-induced SOS response to alteration in DNA synthesis at 0.05 mM measured by beta-galactosidase activity by Umu test; type: functional, Salmonella enterica subsp. enterica serovar Typhimurium; summary of the method: as §1
Salmonella typhimurium [6] = assay: Antimutagenic activity in Salmonella Typhimurium TA1535 carrying pSK1002 containing umuC'-lacZ fused gene assessed as suppression of 0.1 j/M2 UV light-induced SOS response to alteration in DNA synthesis at 0.1 mM measured by beta-galactosidase activity by Umu test; type: functional, Salmonella enterica subsp. enterica serovar Typhimurium; summary of the method: as §1
Salmonella typhimurium [7] = assay: Inhibition of MeIQ-induced SOS response to alteration in DNA synthesis in Salmonella Typhimurium TA1535 carrying pSK1002 containing umuC'-lacZ fused gene; type: functional, Salmonella enterica subsp. enterica serovar Typhimurium; settings: Salmonella enterica, read-out: ID50 (the source's name); summary of the method: as §1
Salmonella typhimurium [8] = assay: Antimutagenic activity in Salmonella Typhimurium TA1535 carrying pSK1002 containing umuC'-lacZ fused gene assessed as suppression of 0.1 j/M2 UV light-induced SOS response to alteration in DNA synthesis at 0.6 mM measured by beta-galactosidase activity by Umu test; type: functional, Salmonella enterica subsp. enterica serovar Typhimurium; summary of the method: as §1
Salmonella typhimurium [9] = assay: Inhibition of activated MeIQ-induced SOS response to alteration in DNA synthesis in Salmonella Typhimurium TA1535 carrying pSK1002 containing umuC'-lacZ fused gene at 0.6 mM; type: functional, Salmonella enterica subsp. enterica serovar Typhimurium; set-up: scale not given: the % may be the effect or the level left; summary of the method: as §1
Salmonella typhimurium [10] = assay: Antimutagenic activity in Salmonella Typhimurium TA1535 carrying pSK1002 containing umuC'-lacZ fused gene assessed as suppression of Trp-P-1-induced SOS response to alteration in DNA synthesis measured by beta-galactosidase activity by Umu test; type: functional, organism-based; settings: Salmonella enterica subsp. enterica serovar Typhimurium; summary of the method: as §1
Salmonella typhimurium [11] = assay: Inhibition of Trp-P-1-induced SOS response to alteration in DNA synthesis in Salmonella Typhimurium TA1535 carrying pSK1002 containing umuC'-lacZ fused gene at 0.6 mM; type: functional, Salmonella enterica subsp. enterica serovar Typhimurium; set-up: scale not given: the % may be the effect or the level left; summary of the method: as §1
Salmonella typhimurium [12] = assay: Inhibition of furyfuramide-induced SOS response to alteration in DNA synthesis in Salmonella Typhimurium TA1535 carrying pSK1002 containing umuC'-lacZ fused gene at 0.6 mM; type: functional, Salmonella enterica subsp. enterica serovar Typhimurium; set-up: scale not given: the % may be the effect or the level left; summary of the method: as §1
Salmonella typhimurium [13] = assay: Antimutagenic activity in Salmonella Typhimurium TA1535 carrying pSK1002 containing umuC'-lacZ fused gene assessed as suppression of activated MeIQ-induced SOS response to alteration in DNA synthesis at 0.6 mM measured by beta-galactosidase activity by Umu test; type: functional, Salmonella enterica subsp. enterica serovar Typhimurium; summary of the method: as §1
Salmonella typhimurium [14] = assay: Antimutagenic activity in Salmonella Typhimurium TA1535 carrying pSK1002 containing umuC'-lacZ fused gene assessed as suppression of 0.1 j/M2 UV light-induced SOS response to alteration in DNA synthesis at 0.05 mM measured by beta-galactosidase activity by Umu test; type: functional, Salmonella enterica subsp. enterica serovar Typhimurium; summary of the method: as §1
Salmonella typhimurium [15] = assay: Antimutagenic activity in Salmonella Typhimurium TA1535 carrying pSK1002 containing umuC'-lacZ fused gene assessed as suppression of activated Trp-P-1-induced SOS response to alteration in DNA synthesis at 0.3 mM measured by beta-galactosidase activity by Umu test; type: functional, Salmonella enterica subsp. enterica serovar Typhimurium; summary of the method: as §1
Salmonella typhimurium [16] = assay: Antimutagenic activity in Salmonella Typhimurium TA1535 carrying pSK1002 containing umuC'-lacZ fused gene assessed as suppression of furyfuramide-induced SOS response to alteration in DNA synthesis at 0.1 mM measured by beta-galactosidase activity by Umu test; type: functional, Salmonella enterica subsp. enterica serovar Typhimurium; summary of the method: as §1
Salmonella typhimurium [17] = assay: Antimutagenic activity in Salmonella Typhimurium TA1535 carrying pSK1002 containing umuC'-lacZ fused gene assessed as suppression of Trp-P-1-induced SOS response to alteration in DNA synthesis at 0.1 mM measured by beta-galactosidase activity by Umu test; type: functional, Salmonella enterica subsp. enterica serovar Typhimurium; summary of the method: as §1
Salmonella typhimurium [18] = assay: Antimutagenic activity in Salmonella Typhimurium TA1535 carrying pSK1002 containing umuC'-lacZ fused gene assessed as suppression of activated MeIQ-induced SOS response to alteration in DNA synthesis at 0.05 mM measured by beta-galactosidase activity by Umu test; type: functional, Salmonella enterica subsp. enterica serovar Typhimurium; summary of the method: as §1

IC50 (Salmonella typhimurium [1]): 160 µM
IC50 (Salmonella typhimurium [2]): 300 µM
IC50 (Salmonella typhimurium [7]): 40 µM
SMILES: COc1cc(-c2cc(=O)c3c(OC)c(OC)c(OC)c(OC)c3o2)ccc1O
Activity (Salmonella typhimurium [3]): 163.9 Miller_unit
Activity (Salmonella typhimurium [4]): 299.6 Miller_unit
Activity (Salmonella typhimurium [5]): 267.7 Miller_unit
Activity (Salmonella typhimurium [6]): 551.9 Miller_unit
Activity (Salmonella typhimurium [8]): 495.7 Miller_unit
Activity (Salmonella typhimurium [9]): 58.2%
Activity (Salmonella typhimurium [10]): Active
Activity (Salmonella typhimurium [11]): 72.4%
Activity (Salmonella typhimurium [12]): 28.7%
Activity (Salmonella typhimurium [13]): 224.2 Miller_unit
Activity (Salmonella typhimurium [14]): 574.1 Miller_unit
Activity (Salmonella typhimurium [15]): 182.4 Miller_unit
Activity (Salmonella typhimurium [16]): 511.2 Miller_unit
Activity (Salmonella typhimurium [17]): 285.4 Miller_unit
Activity (Salmonella typhimurium [18]): 394 Miller_unit

From ChEMBL document CHEMBL1148948, “Biotransformation of nobiletin by Aspergillus niger and the antimutagenic activity of a metabolite, 4'-hydroxy-5,6,7,8,3'-pentamethoxyflavone” (2004)
